The source of these data is ChEMBL document CHEMBL3407367 (J Med Chem, 2015).

Series [1] relates to RPE. The experiment in a line: Inhibition of complement activation in human fetal RPE cells assessed as reduction in C5b-9 formation at 1 uM by fluorescence assay in presence of complement-competant human serum. The series is classed as cell-based. The essentials:
(§1)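 Human fetal RPE cells from two donor lines (081309, 072810) were grown on porous supports in Miller medium with 5% FCS. Peptide (1 µM; one experiment 1, 10, 50 µM) in serum-free medium with 10% human complement serum was premixed 30 min at RT, then incubated overnight at 37 °C. Samples were PFA-fixed and sections immunostained; the confocal C5b-9/ApoE area ratio is given as % of serum-only control; n = 10; Mann–Whitney U.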

Series [2] is described as follows: Solubility of the compound in PBS at pH 7.4 after 24 to 48 hrs by spectrophotometry. The class given is physicochemical. A digest of the protocol:
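About 1 mg peptide put in 200 μL PBS pH 7.4 (top reportable value 5 mg/mL). Vortexed 30 s, centrifuged 13000g for 5 min. Supernatant A280 read and converted to concentration by Beer–Lambert, with extinction coefficients from Trp/Tyr count. Samples held at 4 °C and re-read at 24 and 48 h. Mean and standard deviation of three readings per sample.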

Series [3] relates to RPE. The series is described as follows: Inhibition of complement activation in human fetal RPE cells assessed as reduction in C5b-9 formation at 50 uM by fluorescence assay in presence of complement-competant human serum. The series is classed as cell-based. A digest of the protocol:
as §1

Another series deals with Complement C3 (Homo sapiens, UniProt P01024). The experiment in a line: Inhibition of C3 cleavage in human serum assessed as reduction in C5b-9 formation compound preincubated for 15 mins measured 1 hr post LPS stimulation by ELISA. (In general: In an ELISA, binding on a coated surface is turned into a signal by an enzyme label.)
Complement C3, sequence (P01024 23-667 limits assumed): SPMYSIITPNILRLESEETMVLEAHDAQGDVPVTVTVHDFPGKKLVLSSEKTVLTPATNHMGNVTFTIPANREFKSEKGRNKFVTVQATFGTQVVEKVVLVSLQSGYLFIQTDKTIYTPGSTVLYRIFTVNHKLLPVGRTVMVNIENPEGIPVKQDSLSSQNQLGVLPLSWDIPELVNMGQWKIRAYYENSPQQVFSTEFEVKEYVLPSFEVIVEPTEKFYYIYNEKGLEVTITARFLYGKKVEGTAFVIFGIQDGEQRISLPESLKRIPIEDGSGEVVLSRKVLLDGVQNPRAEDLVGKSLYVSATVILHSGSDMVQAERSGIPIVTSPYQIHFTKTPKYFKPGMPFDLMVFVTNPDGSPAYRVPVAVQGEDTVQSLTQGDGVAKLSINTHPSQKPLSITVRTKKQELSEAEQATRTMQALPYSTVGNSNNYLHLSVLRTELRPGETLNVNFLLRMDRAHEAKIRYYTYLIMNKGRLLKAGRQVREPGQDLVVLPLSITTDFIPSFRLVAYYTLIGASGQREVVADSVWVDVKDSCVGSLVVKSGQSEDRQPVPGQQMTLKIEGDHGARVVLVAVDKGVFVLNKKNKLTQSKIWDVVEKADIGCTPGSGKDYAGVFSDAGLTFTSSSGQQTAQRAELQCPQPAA
Complement C3, sequence (P01024 672-1663 limits assumed): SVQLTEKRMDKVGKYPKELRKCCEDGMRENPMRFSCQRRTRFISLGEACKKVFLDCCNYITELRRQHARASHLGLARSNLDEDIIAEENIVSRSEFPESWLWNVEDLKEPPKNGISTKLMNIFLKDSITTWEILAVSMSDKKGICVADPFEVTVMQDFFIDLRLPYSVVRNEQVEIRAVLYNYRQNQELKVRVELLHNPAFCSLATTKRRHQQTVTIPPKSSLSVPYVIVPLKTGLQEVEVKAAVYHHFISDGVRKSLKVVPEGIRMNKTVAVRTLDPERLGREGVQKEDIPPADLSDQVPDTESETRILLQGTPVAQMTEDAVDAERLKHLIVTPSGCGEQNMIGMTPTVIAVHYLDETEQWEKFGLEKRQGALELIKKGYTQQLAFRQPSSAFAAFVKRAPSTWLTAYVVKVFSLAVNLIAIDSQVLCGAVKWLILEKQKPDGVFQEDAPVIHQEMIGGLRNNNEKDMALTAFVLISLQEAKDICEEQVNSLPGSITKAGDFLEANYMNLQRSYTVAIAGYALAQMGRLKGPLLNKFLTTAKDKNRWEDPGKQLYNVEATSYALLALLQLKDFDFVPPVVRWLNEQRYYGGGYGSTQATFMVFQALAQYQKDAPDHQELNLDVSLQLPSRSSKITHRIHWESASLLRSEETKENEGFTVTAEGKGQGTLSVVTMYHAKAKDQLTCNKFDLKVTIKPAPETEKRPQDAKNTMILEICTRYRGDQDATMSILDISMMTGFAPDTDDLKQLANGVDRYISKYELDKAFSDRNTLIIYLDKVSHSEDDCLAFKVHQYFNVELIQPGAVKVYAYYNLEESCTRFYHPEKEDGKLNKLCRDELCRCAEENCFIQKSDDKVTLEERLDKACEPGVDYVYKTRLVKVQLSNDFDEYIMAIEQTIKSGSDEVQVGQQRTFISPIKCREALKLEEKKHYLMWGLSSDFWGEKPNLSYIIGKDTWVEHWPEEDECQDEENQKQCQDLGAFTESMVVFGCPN

Values after ≈ are worked out from the molar mass of the structure shown. Active and inactive are the calls of the source. No cut-off for these calls is given here. Positions of bridges follow the written chain, without caps; N, C: chain ends. Non-standard residues stand in square brackets, D forms with d. Residues, ends and D or L forms follow the SMILES beside them. Trp(1-Me) = Cn1cc(C[C@H](N)C(=O)O)c2ccccc21; 1Nal = N[C@@H](Cc1cccc2ccccc12)C(=O)O

Take `CC[C@H](C)[C@H](NC(C)=O)C(=O)N[C@H]1CSSC[C@@H](C(=O)N[C@H](C(N)=O)[C@@H](C)O)NC(=O)[C@H](CCCNC(=N)N)NC(=O)[C@H](Cc2cnc[nH]2)NC(=O)[C@H](C)NC(=O)CNC(=O)[C@H](Cc2c[nH]c3ccccc23)NC(=O)[C@H](CC(=O)O)NC(=O)[C@H](CCC(N)=O)NC(=O)[C@H](Cc2c[nH]c3ccccc23)NC(=O)[C@H](C(C)C)NC1=O`: in the series on RPE [1], the inhibition result is “Active”. The compound also displayed a solubility in series [2] of 3200 µg/mL (≈ 1980 µM).
Turning to `CC[C@H](C)[C@H](NC(=O)[C@H](CO)NC(=O)[C@H](CCCNC(=N)N)NC(C)=O)C(=O)N[C@H]1CSSC[C@@H](C(=O)N[C@H](C(N)=O)[C@@H](C)O)NC(=O)[C@H](CCCNC(=N)N)NC(=O)[C@H](Cc2cnc[nH]2)NC(=O)[C@H](C)NC(=O)CNC(=O)[C@H](Cc2c[nH]c3ccccc23)NC(=O)[C@H](CC(=O)O)NC(=O)[C@H](CCC(N)=O)NC(=O)[C@H](Cc2ccc(O)cc2)NC(=O)[C@H](C(C)C)NC1=O`, the inhibition result in the series with RPE [1] was “Active”. In series [2], the solubility was 5000 µg/mL (≈ 2730 µM).
In series [2], `CC[C@H](C)[C@H](NC(C)=O)C(=O)N[C@H]1CSSC[C@@H](C(=O)N[C@H](C(N)=O)[C@@H](C)O)NC(=O)[C@H](CCCNC(=N)N)NC(=O)[C@H](Cc2cnc[nH]2)NC(=O)[C@H](C)NC(=O)CNC(=O)[C@H](Cc2c[nH]c3ccccc23)NC(=O)[C@H](CC(=O)O)NC(=O)[C@H](CCC(N)=O)NC(=O)[C@H](Cc2cn(C)c3ccccc23)NC(=O)[C@H](C(C)C)NC1=O` returned a solubility of 1900 µg/mL (≈ 1170 µM).
`CC[C@H](C)[C@H](N)C(=O)N[C@H]1CSSC[C@@H](C(=O)N[C@H](C(N)=O)[C@@H](C)O)NC(=O)[C@H](CCCNC(=N)N)NC(=O)[C@H](Cc2cnc[nH]2)NC(=O)[C@H](Cc2cnc[nH]2)NC(=O)CNC(=O)[C@H](Cc2c[nH]c3ccccc23)NC(=O)[C@H](CC(=O)O)NC(=O)[C@H](CCC(N)=O)NC(=O)[C@H](C(C)C)NC(=O)[C@H](C(C)C)NC1=O`: the inhibition entry in the series with RPE [3] was “Active”.
As to `CC[C@H](C)[C@H](NC(C)=O)C(=O)N[C@H]1CSSC[C@@H](C(=O)N[C@H](C(N)=O)[C@@H](C)O)NC(=O)[C@H](CCCNC(=N)N)NC(=O)[C@H](Cc2cnc[nH]2)NC(=O)[C@](C)(CC)NC(=O)CNC(=O)[C@H](Cc2c[nH]c3ccccc23)NC(=O)[C@H](CC(=O)O)NC(=O)[C@H](CCC(N)=O)NC(=O)[C@H](Cc2c[nH]c3ccccc23)NC(=O)[C@H](C(C)C)NC1=O`, the inhibition result in the series on RPE [1] is “Active”.
In the case of `CC[C@H](C)[C@H](NC(C)=O)C(=O)N[C@H]1CSSC[C@@H](C(=O)N[C@H](C(N)=O)[C@@H](C)O)NC(=O)[C@H](CCCNC(=N)N)NC(=O)[C@H](Cc2cnc[nH]2)NC(=O)[C@H](Cc2cccc3ccccc23)NC(=O)CNC(=O)[C@H](Cc2c[nH]c3ccccc23)NC(=O)[C@H](CC(=O)O)NC(=O)[C@H](CCC(N)=O)NC(=O)[C@H](Cc2c[nH]c3ccccc23)NC(=O)[C@H](C(C)C)NC1=O` (Ac-ICVWQDWG[1Nal]HRCT-NH2; disulfide 2-12), in series [2], the concentration in solution (solubility) was 100 µg/mL (≈ 57.5 µM).
For the compound `CC[C@H](C)[C@H](NC(C)=O)C(=O)N[C@H]1CSSC[C@@H](C(=O)N[C@H](C(N)=O)[C@@H](C)O)NC(=O)[C@H](CCCNC(=N)N)NC(=O)[C@H](Cc2cnc[nH]2)NC(=O)[C@H](Cc2cccc3ccccc23)NC(=O)CNC(=O)[C@H](Cc2c[nH]c3ccccc23)NC(=O)[C@H](CC(=O)O)NC(=O)[C@H](CCC(N)=O)NC(=O)[C@H](Cc2cn(C)c3ccccc23)NC(=O)[C@H](C(C)C)NC1=O` (Ac-ICV[Trp(1-Me)]QDWG[1Nal]HRCT-NH2; disulfide 2-12), the IC50 at Complement C3 came to 4 µM. In series [2], the solubility came out at 100 µg/mL (≈ 57 µM).
Regarding `CC(=O)N[C@@H](CC(N)=O)C(=O)N[C@@H](CCCNC(=N)N)C(=O)N[C@@H](CC(C)C)C(=O)N[C@H]1CSSC[C@@H](C(=O)N[C@H](C(N)=O)[C@@H](C)O)NC(=O)[C@H](CCCNC(=N)N)NC(=O)[C@H](Cc2cnc[nH]2)NC(=O)[C@H](C)NC(=O)CNC(=O)[C@H](Cc2c[nH]c3ccccc23)NC(=O)[C@H](CC(=O)O)NC(=O)[C@H](CCC(N)=O)NC(=O)[C@H](Cc2c[nH]c3ccccc23)NC(=O)[C@H](C(C)C)NC1=O` (Ac-NRLCVWQDWGAHRCT-NH2; disulfide 4-14), the inhibition entry in the series with RPE [1] was “Active”.
Consider `CC(=O)N[C@@H](CC(N)=O)C(=O)N[C@@H](CCCNC(=N)N)C(=O)N[C@@H](CC(C)C)C(=O)N[C@H]1CSSC[C@@H](C(=O)N[C@H](C(N)=O)[C@@H](C)O)NC(=O)[C@H](CCCNC(=N)N)NC(=O)[C@H](Cc2cnc[nH]2)NC(=O)[C@H](Cc2cccc3ccccc23)NC(=O)CNC(=O)[C@H](Cc2c[nH]c3ccccc23)NC(=O)[C@H](CC(=O)O)NC(=O)[C@H](CCC(N)=O)NC(=O)[C@H](Cc2c[nH]c3ccccc23)NC(=O)[C@H](C(C)C)NC1=O` (Ac-NRLCVWQDWG[1Nal]HRCT-NH2; disulfide 4-14), for which the inhibition entry with RPE [1] was “Active”.
Same read-out and setting: as for `CC[C@H](C)[C@H](NC(=O)[C@H](CO)NC(=O)[C@H](CCCNC(=N)N)NC(C)=O)C(=O)N[C@H]1CSSC[C@@H](C(=O)N[C@H](C(N)=O)[C@@H](C)O)NC(=O)[C@H](CCCNC(=N)N)NC(=O)[C@H](Cc2cnc[nH]2)NC(=O)[C@H](C)NC(=O)CNC(=O)[C@H](Cc2c[nH]c3ccccc23)NC(=O)[C@H](CC(=O)O)NC(=O)[C@H](CCC(N)=O)NC(=O)[C@H](Cc2cccc3ccccc23)NC(=O)[C@H](C(C)C)NC1=O` (Ac-RSICV[1Nal]QDWGAHRCT-NH2; disulfide 4-14), the entry is “Active”.
`CC[C@H](C)[C@H](N)C(=O)N[C@H]1CSSC[C@@H](C(=O)N[C@H](C(N)=O)[C@@H](C)O)NC(=O)[C@H](CCCN=C(N)N)NC(=O)[C@H](Cc2cnc[nH]2)NC(=O)[C@H](Cc2cnc[nH]2)NC(=O)CNC(=O)[C@H](Cc2c[nH]c3ccccc23)NC(=O)[C@H](CC(=O)O)NC(=O)[C@H](CCC(N)=O)NC(=O)[C@H](C(C)C)NC(=O)[C@H](C(C)C)NC1=O` [COMPSTATIN] registered a solubility in series [2] of 4500 µg/mL (≈ 2900 µM).

As a reminder, the solubility is how much of the substance goes into solution per volume. Read a high solubility as much dissolved substance. What is called IC50 is the concentration needed to halve the response being measured.
